Assay results: ChEMBL document CHEMBL4334471, “Discovery of 1,8-disubstituted-[1,2,3]triazolo[4,5-c]quinoline derivatives as a new class of Hippo signaling pathway inhibitors” (Bioorg Med Chem Lett, 2019)
pIC50: −log10 of the molar value.

Experiments:
[1] = system: Tyrosine-protein kinase ABL1 (Homo sapiens), P00519 [T315I]; test: Inhibition of human ABL1 T315I mutant (27 to end residues) assessed as residual activity at 10 uM using EAIYAAPFAKKK as substrate incubated for 40 mins in presence of [gamma-33ATP] by scintillation counting based radiometry assay relative to control
[2] = target: Activin receptor type-1-like (Homo sapiens) (UniProt P37023); test: Inhibition of recombinant human ALK1 (142 to end residues) assessed as residual activity at 10 uM using casein as substrate incubated for 40 mins in presence of [gamma-33ATP] by scintillation counting based radiometry assay relative to control
[3] = target: Bone morphogenetic protein receptor type-1B (Homo sapiens) (UniProt O00238); test: Inhibition of human ALK6 (148 to end residues) assessed as residual activity at 10 uM using casein as substrate incubated for 40 mins in presence of [gamma-33ATP] by scintillation counting based radiometry assay relative to control
[4] = target: BMP-2-inducible protein kinase (Homo sapiens) (UniProt Q9NSY1); test: Inhibition of recombinant human BIKe assessed as residual activity at 10 uM using peptide as substrate incubated for 120 mins in presence of [gamma-33ATP] by scintillation counting based radiometry assay relative to control
[5] = system: Tyrosine-protein kinase BTK (Homo sapiens), Q06187 [R28H]; test: Inhibition of recombinant full length human BTK R28H mutant assessed as residual activity at 10 uM using LSNLYHQGKFLQTFCGSPLYRRR substrate incubated for 40 mins in presence of [gamma-33ATP] by scintillation counting based radiometry assay relative to control
[6] = target: CDK12/Cyclin K (Homo sapiens) (UniProt O75909+Q9NYV4); test: Inhibition of recombinant full length human CDK12/cyclinK assessed as residual activity at 10 uM using RSRSRSRSRSRSR as substrate incubated for 40 mins in presence of [gamma-33ATP] by scintillation counting based radiometry assay relative to control; format: protein-complex assay
[7] = target: CDK17/Cyclin-Y (Homo sapiens) (UniProt Q00537+Q8ND76); test: Inhibition of recombinant full length human CDK17/cyclinY assessed as residual activity at 10 uM using PKSPKARKKL as substrate incubated for 40 mins in presence of [gamma-33ATP] by scintillation counting based radiometry assay relative to control; format: protein-complex assay
[8] = target: Casein kinase 2 (Homo sapiens) (UniProt P67870+P68400+P19784+Q8NEV1); test: Inhibition of recombinant human CK2 assessed as residual activity at 10 uM in presence of [gamma-33ATP] by scintillation counting based radiometry assay relative to control; format: protein assay
[9] = target: Dual specificity protein kinase CLK2 (Homo sapiens) (UniProt P49760); test: Inhibition of recombinant human CLK2 (138 to end residues) assessed as residual activity at 10 uM using YRRAAVPPSPSLSRHSSPHQS(p)EDEEE as substrate incubated 40 mins in presence of [gamma-33ATP] by scintillation counting based radiometry assay relative to control
[10] = system: Mast/stem cell growth factor receptor Kit (Homo sapiens), P10721 [V560G]; test: Inhibition of recombinant human C-Kit V560G mutant (544 to end residues) assessed as residual activity at 10 uM poly(Glu, Tyr) 4:1 as substrate incubated 40 mins in presence of [gamma-33ATP] by scintillation counting based radiometry assay relative to control
[11] = target: Fibroblast growth factor receptor 3 (Homo sapiens) (UniProt P22607); test: Inhibition of recombinant human FGFR3 (447 to 761 residues) assessed as residual activity at 10 uM using poly(Glu, Tyr) 4:1 as substrate at 40 mins in presence of [gamma-33ATP] by scintillation counting based radiometry assay relative to control
[12] = system: Serine/threonine-protein kinase Nek4 (Homo sapiens), P51957 [P225A]; test: Inhibition of recombinant full-length human NEK4 P225A mutant assessed as residual activity at 10 uM using myelin basic protein as substrate measured after 40 mins in presence of [gamma33P]ATP by scintillation counting based radiometry assay relative to control
[13] = target: [Pyruvate dehydrogenase (acetyl-transferring)] kinase isozyme 4, mitochondrial (Homo sapiens) (UniProt Q16654); test: Inhibition of recombinant human full length PDHK4 assessed as residual activity at 10 uM using KKKYHGHSMSDPGVSYRT as substrate incubated for 40 mins in presence of [gamma33P]ATP by scintillation counting based radiometry assay relative to control
[14] = target: Serine/threonine-protein kinase pim-1 (Homo sapiens) (UniProt P11309); test: Inhibition of recombinant full length human Pim1 assessed as residual activity at 10 uM using KKRNRTLTV as substrate incubated for 40 mins in presence of [gamma33P]ATP by scintillation counting based radiometry assay relative to control
[15] = system: Serine/threonine-protein kinase N1 (Homo sapiens), Q16512 [V901I]; test: Inhibition of recombinant human PRK1 V901I mutant (498 to end residues) assessed as residual activity at 10 uM using KKLNRTLSFAEPG as substrate incubated for 40 mins in presence of [gamma33P]ATP by scintillation counting based radiometry assay relative to control
[16] = target: Serine/threonine-protein kinase 16 (Homo sapiens) (UniProt O75716); test: Inhibition of human STK16 assessed as residual activity at 10 uM in presence of [gamma33P]ATP by scintillation counting based radiometry assay relative to control
Homo sapiens = organism: Homo sapiens; test: Inhibition of activated recombinant human TEC F514V mutant activated (174 to end residues) assessed as residual activity at 10 uM using EFPIYDFLPAKKK as substrate incubated for 40 mins in presence of [gamma33P]ATP by scintillation counting based radiometry assay relative to control
[17] = target: Tribbles homolog 2 (Homo sapiens) (UniProt Q92519); test: Inhibition of recombinant full-length human TRB2 assessed as residual activity at 10 uM using RRRFRPASPLRGPPK as substrate incubated for 120 mins in presence of [gamma33P]ATP by scintillation counting based radiometry assay relative to control
[18] = target: Mitogen-activated protein kinase kinase kinase 20 (Homo sapiens) (UniProt Q9NYL2); test: Inhibition of recombinant full-length human ZAK assessed as residual activity at 10 uM using MBP as substrate incubated for 40 mins in presence of [gamma33P]ATP by scintillation counting based radiometry assay relative to control
[19] = target: Serine/threonine-protein kinase 4 (Homo sapiens, UniProt Q13043); test: Inhibition of recombinant full-length human MST1 assessed as residual activity using KKSRGDYMTMQIG as substrate measured after 40 mins in presence of [gamma33P]ATP by scintillation counting based radiometry assay
Procedure, shortened: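 Outsourced kinase profiling of MST1 by a commercial service (Eurofins); activity reported as mean ± SEM of 2 replicates.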

A549 = test: Inhibition of hippo signalling protein in human A549 cells assessed as increase in CTGF mRNA expression level incubated for 24 hrs by qRT-PCR analysis; format: cell-based
Procedure, shortened: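 A549-CTGF cells were exposed to compound or 0.1% DMSO for 24 h before total RNA extraction. Endogenous CTGF mRNA was quantified by real-time PCR. Data were mean ± SEM (n=4) and compared by Student's t-test.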

[Pyruvate dehydrogenase (acetyl-transferring)] kinase isozyme 4, mitochondrial (Homo sapiens), sequence (Q16654 whole entry, looked up): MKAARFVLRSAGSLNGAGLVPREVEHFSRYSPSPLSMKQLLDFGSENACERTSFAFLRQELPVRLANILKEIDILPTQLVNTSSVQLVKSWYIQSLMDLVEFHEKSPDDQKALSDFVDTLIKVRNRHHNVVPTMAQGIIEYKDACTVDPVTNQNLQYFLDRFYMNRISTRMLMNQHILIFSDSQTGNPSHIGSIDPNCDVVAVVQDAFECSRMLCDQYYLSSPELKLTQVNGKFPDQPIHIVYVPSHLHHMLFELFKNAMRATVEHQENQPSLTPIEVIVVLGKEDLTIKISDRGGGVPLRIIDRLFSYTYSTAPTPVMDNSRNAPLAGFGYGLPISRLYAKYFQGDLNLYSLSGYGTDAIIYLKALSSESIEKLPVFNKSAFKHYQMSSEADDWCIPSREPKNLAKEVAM
Bone morphogenetic protein receptor type-1B (Homo sapiens), sequence (O00238 whole entry): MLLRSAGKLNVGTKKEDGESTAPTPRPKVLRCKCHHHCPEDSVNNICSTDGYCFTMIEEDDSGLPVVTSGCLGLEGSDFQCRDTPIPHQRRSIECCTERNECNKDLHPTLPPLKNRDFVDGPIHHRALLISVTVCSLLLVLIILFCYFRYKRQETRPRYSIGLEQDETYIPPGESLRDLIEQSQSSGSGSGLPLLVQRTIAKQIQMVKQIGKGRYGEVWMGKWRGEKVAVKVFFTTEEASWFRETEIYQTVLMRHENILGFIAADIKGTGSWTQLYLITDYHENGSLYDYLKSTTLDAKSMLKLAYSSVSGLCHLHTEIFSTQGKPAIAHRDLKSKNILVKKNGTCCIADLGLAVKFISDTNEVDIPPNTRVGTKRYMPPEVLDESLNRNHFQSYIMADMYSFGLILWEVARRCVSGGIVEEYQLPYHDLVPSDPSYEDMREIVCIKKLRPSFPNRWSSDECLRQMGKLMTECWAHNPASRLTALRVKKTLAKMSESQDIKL
BMP-2-inducible protein kinase (Homo sapiens), sequence (Q9NSY1 whole entry, looked up): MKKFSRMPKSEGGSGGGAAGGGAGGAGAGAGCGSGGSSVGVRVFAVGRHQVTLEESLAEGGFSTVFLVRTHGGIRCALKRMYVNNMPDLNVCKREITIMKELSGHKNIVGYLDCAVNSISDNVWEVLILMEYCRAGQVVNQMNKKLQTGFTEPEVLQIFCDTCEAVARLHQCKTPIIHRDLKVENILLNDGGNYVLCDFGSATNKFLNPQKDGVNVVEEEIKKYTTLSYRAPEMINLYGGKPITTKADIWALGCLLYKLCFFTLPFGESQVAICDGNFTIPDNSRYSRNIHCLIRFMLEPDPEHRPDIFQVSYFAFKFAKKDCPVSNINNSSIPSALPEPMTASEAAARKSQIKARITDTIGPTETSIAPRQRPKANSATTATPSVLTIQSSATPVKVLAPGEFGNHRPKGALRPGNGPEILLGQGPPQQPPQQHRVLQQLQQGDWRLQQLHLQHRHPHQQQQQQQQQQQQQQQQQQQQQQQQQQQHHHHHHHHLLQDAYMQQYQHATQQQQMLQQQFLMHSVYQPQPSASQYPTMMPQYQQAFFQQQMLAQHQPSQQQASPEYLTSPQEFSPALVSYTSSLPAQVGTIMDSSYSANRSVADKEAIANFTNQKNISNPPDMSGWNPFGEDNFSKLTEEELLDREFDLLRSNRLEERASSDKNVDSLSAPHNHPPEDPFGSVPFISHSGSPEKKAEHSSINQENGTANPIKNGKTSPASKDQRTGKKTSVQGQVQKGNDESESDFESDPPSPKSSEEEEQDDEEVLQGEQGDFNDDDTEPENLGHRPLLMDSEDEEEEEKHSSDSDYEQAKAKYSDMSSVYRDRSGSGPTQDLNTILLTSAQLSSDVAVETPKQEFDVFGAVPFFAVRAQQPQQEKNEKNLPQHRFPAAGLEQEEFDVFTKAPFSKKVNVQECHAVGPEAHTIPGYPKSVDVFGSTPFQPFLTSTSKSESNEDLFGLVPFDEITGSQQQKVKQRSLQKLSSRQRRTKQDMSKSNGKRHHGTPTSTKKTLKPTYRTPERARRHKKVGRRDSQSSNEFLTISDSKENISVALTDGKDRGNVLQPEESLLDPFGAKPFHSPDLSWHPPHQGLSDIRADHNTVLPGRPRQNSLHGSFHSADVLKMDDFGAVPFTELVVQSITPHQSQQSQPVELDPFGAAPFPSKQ
Dual specificity protein kinase CLK2 (Homo sapiens), sequence (P49760 whole entry, looked up): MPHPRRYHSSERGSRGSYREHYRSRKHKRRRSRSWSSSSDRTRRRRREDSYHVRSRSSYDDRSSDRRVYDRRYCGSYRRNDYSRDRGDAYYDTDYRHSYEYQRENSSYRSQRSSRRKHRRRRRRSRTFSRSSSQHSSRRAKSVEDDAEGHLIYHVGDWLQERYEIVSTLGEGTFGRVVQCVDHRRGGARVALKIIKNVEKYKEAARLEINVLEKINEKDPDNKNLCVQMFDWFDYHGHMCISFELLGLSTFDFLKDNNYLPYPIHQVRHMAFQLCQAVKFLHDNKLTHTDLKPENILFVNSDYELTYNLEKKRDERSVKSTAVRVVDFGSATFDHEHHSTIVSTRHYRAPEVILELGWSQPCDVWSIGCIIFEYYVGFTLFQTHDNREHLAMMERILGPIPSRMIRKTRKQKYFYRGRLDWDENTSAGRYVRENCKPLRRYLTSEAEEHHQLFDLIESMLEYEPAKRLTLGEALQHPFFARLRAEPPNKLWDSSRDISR
Activin receptor type-1-like (Homo sapiens), sequence (P37023 whole entry): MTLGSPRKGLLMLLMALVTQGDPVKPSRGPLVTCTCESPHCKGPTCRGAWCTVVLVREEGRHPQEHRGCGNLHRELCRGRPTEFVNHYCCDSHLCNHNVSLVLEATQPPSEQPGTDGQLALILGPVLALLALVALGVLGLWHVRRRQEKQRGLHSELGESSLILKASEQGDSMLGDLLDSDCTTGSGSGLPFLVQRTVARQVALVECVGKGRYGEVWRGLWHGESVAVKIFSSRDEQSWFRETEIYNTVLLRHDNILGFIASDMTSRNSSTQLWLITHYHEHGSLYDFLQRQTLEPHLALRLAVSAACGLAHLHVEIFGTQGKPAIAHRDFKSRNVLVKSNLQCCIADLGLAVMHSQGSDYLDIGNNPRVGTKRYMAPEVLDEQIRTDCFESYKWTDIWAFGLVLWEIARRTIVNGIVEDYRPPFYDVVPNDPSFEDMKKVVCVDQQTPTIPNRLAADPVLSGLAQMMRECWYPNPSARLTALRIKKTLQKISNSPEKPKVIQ
Serine/threonine-protein kinase 4, sequence (Q13043 whole entry): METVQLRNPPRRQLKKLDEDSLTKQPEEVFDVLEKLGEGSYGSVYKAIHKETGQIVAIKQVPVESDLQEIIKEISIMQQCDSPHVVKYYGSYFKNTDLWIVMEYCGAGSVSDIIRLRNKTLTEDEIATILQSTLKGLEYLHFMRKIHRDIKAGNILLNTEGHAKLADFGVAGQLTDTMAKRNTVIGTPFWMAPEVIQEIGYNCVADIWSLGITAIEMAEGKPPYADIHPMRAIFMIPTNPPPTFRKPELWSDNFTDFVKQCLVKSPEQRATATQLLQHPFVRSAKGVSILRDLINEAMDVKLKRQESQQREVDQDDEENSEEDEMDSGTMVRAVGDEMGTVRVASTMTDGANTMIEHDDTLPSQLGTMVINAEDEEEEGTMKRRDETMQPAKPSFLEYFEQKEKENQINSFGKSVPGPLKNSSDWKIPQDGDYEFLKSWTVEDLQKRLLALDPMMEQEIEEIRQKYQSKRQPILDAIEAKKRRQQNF
Serine/threonine-protein kinase 16 (Homo sapiens), sequence (O75716 whole entry): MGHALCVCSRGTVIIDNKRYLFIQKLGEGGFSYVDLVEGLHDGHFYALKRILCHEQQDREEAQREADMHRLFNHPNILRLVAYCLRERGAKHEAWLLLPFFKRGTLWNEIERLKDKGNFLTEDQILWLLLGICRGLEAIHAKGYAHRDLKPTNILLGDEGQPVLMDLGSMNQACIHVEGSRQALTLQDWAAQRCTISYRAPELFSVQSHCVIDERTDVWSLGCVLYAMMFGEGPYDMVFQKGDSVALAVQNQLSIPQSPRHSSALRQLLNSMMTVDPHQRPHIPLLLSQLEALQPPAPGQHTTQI
Serine/threonine-protein kinase Nek4 (Homo sapiens), P51957 [P225A], sequence (P51957 whole entry P225A): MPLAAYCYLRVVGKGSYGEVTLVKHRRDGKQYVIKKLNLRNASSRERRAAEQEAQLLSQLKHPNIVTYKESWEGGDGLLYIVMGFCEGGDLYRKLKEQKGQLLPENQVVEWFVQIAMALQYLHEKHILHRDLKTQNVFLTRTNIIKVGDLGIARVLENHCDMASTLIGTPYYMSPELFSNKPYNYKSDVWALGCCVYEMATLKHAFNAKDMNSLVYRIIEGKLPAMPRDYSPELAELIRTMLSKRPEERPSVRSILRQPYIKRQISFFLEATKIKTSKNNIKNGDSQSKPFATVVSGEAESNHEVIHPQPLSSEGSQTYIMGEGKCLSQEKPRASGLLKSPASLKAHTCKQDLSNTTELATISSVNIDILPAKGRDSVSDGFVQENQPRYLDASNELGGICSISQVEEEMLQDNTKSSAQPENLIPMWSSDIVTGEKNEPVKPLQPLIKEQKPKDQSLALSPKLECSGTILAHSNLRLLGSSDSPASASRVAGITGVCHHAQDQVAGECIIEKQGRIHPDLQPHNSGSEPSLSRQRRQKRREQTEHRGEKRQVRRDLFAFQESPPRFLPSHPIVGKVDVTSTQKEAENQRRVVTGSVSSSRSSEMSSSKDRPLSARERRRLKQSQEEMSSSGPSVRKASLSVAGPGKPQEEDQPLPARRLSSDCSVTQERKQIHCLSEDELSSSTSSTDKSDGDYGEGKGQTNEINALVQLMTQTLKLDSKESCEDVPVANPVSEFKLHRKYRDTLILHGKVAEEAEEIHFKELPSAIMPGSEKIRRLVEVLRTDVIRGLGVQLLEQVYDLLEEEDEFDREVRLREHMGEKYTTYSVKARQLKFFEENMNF
Serine/threonine-protein kinase pim-1 (Homo sapiens), sequence (P11309 whole entry, looked up): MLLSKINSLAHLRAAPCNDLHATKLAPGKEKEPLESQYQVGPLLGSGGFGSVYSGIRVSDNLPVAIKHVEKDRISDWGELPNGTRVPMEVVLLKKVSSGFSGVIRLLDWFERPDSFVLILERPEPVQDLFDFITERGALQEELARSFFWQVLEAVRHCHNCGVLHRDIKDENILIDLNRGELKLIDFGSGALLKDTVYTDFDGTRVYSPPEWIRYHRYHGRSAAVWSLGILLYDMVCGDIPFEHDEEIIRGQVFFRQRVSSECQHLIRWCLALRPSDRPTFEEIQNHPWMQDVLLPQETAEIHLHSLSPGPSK

For C[C@@H](c1ccccc1)n1nnc2cnc3ccc(-c4cnc5[nH]ccc5c4)cc3c21, the Activity [1] was 110%, the Activity [2] was 78% and the Activity [3] was 93%. It also gave an Activity [4] of 54%, an Activity [5] of 116% and an Activity [6] of 83%. The Activity [7] was 85%, the Activity [8] was 82% and the Activity [9] was 30%. For the same compound, the Activity [10] was 3%, the Activity [11] was 50% and the Activity [12] was 20%. The Activity [13] was 69%, the Activity [14] was 68% and the Activity [15] was 60%. For the same compound, the Activity [16] was 59%, the Activity (Homo sapiens) was 35% and the Activity [17] was 86%. For the same compound, the Activity [18] was 8%, the pIC50 [19] was < 5.00 and the inhibition (A549) was “Dose-dependent effect”.
